Activity calls are given as the source filed them.
Legend:
Mus musculus [1] = assay: Anticonvulsant activity in CF-1 mouse model of maximal electroshock-induced seizure assessed as suppression of tonic hind limb extension at 100 mg/kg, ip measured at 0.25 hrs post dose; assay type: functional, organism-based
Summary of the method: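 Mice dosed i.p. and given maximal electroshock at 50 mA. Read-out is protection, reported as number protected / number tested at 0.25, 0.5, 1 and 4 h after dosing.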

[2] = Neurotoxicity in CF-1 mouse at 300 mg/kg, ip measured after 0.5 hrs by rotarod test; assay type: toxicity, organism-based; conditions: in vivo
Summary of the method: (§1)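 Mice dosed i.p. were placed on a 1 in. knurled rod turning at 6 rpm. Toxicity was scored as failure to keep balance for at least 1 min, i.e. falling off three or more times. Results are reported as animals showing toxicity / animals tested at each time point.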

Mus musculus [3] = assay: Anticonvulsant activity in ip dosed CF-1 mouse model of maximal electroshock-induced seizure assessed as suppression of tonic hind limb extension; assay type: functional; conditions: CF-1, ip
[4] = Neurotoxicity in CF-1 mouse at 100 mg/kg, ip measured after 0.25 hrs by rotarod test; assay type: toxicity, organism-based; conditions: in vivo; summary of the method: as §1
[5] = Neurotoxicity in CF-1 mouse at 220 mg/kg, ip measured after 4 hrs by rotarod test; assay type: toxicity, organism-based; conditions: in vivo; summary of the method: as §1
[6] = Neurotoxicity in po dosed Sprague-Dawley rat by rotarod test; assay type: toxicity, organism-based; conditions: in vivo
Summary of the method: (§2)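 Rat neurotoxicity after i.p. or p.o. dosing was scored as animals impaired / animals tested at each time point. For p.o. dosing, TD50 was obtained by probit analysis.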

[7] = Neurotoxicity in Sprague-Dawley rat at 30 mg/kg, ip measured after 1 hr by rotarod test; assay type: toxicity, organism-based; conditions: in vivo; summary of the method: as §2
[8] = Neurotoxicity in Sprague-Dawley rat at 300 mg/kg, ip measured after 4 hrs by rotarod test; assay type: toxicity, organism-based; conditions: in vivo; summary of the method: as §2
Rattus norvegicus [9] = assay: Anticonvulsant activity in hippocampal kindling Sprague-Dawley rat model assessed as after discharge time at 50 mg/kg, ip administered as single dose measured after 15 mins; assay type: functional
Summary of the method: (§3)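 Rats implanted with a hippocampal electrode and kindled with suprathreshold trains (200 µA, 10 s, 50 Hz) every 30 min for 6 h on alternate days until fully kindled. One week later they received a single i.p. dose. Seizure score (Racine scale) and afterdischarge duration were recorded at 0–135 min and compared with the control stimulus given 15 min before dosing; each animal served as its own control. Values are mean ± SEM.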

Rattus norvegicus [10] = assay: Anticonvulsant activity in hippocampal kindling Sprague-Dawley rat model assessed as after discharge time at 50 mg/kg, ip administered as single dose measured after 105 mins; assay type: functional; summary of the method: as §3
Rattus norvegicus [11] = assay: Anticonvulsant activity in hippocampal kindling Sprague-Dawley rat model assessed as after discharge time at 100 mg/kg, ip administered as single dose measured immediately; assay type: functional; summary of the method: as §3
Astrocyte = assay: Cytotoxicity against mouse astrocytes assessed as effect on cell proliferation at 10 to 200 uM after 72 hrs by crystal violet staining based spectrophotometric method
Summary of the method: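 Proliferation in mouse astrocyte line: 1×10^4 cells per well, exposed 24 h after seeding to 10–200 µM for 72 h. Fixed in 3.7% formaldehyde, stained 10 min with 0.01% crystal violet, dye eluted with methanolic citric acid/sodium citrate, OD at 540 nm.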

Structure (SMILES)	Activity (Mus musculus [1])	Activity [2]	ED50 (Mus musculus [3])	Activity [4]	Activity [5]	TD50 [6]	Activity [7]	Activity [8]	Time (Rattus norvegicus [9])	Time (Rattus norvegicus [10])	Time (Rattus norvegicus [11])	Activity (Astrocyte)
CCC(O)CNC(=O)COc1c(C)cccc1C (configuration not stated)	Active	Toxic	–	–	–	–	–	–	–	–	–	–
Cc1cccc(C)c1OCC(=O)N[C@H](C)CO	–	–	97.9 mg/kg	Non-Toxic	Non-Toxic	> 500 mg/kg	Non-Toxic	Toxic	71 s	77 s	68 s	Non-Toxic

— ChEMBL document CHEMBL4368872, “Synthesis and anticonvulsant activity of phenoxyacetyl derivatives of amines, including aminoalkanols and amino acids” (Medchemcomm, 2018)
